Results from ChEMBL document CHEMBL1125228, “A 3-D model for 5-HT1A-receptor agonists based on stereoselective methyl-substituted and conformationally restricted analogues of 8-hydroxy-2-(dipropylamino)tetralin” (J Med Chem, 1991).
Values joined by “and” are separate entries in the source; they are usually repeats but may differ in a detail not shown here. Equal values may be shown once.

Assays:
[1] = target: T1, Dopamine receptor (Rattus norvegicus) (UniProt P25115+P19020+P30729+P18901+P61169); experiment: In vivo accumulation of DOPA in limbic of rat brain at a dose of 63 umol/kg.; assay type: functional, organism-based
Summary of the method: (§1)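 Rats, reserpine-pretreated (5 mg/kg, i.e. 9 μmol/kg sc, 6 h before) or nonpretreated, given test hydrochloride sc in the neck (injection volume 5 mL/kg). Decarboxylase inhibitor NSD 1015 (100 mg/kg ip or 60 mg/kg sc) given 30 min later; decapitation after another 30 min. Brain dissected on ice into striatum, limbic system, hemispheres, brain stem. Homogenized in 0.1 M perchloric acid with α-methyl-DOPA internal standard; DOPA measured by ion-pair reversed-phase HPLC with electrochemical detection.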

[2] = tested on: Rattus norvegicus; experiment: In vivo accumulation of 5-HTP in hemisphere of rat brain at a dose of 63 umol/kg.; assay type: functional
Summary of the method: (§2)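 Hydrochlorides given sc in the neck (5 mL/kg) to rats, either untreated or reserpine-pretreated (5 mg/kg sc, 6 h before). Decarboxylase inhibitor NSD 1015 (100 mg/kg ip or 60 mg/kg sc) given 30 min later; rats decapitated after another 30 min. Striatum, limbic system, hemispheres and brain stem dissected on ice and homogenized in 0.1 M perchloric acid with α-methyl-DOPA internal standard. DOPA, DA, 5-HTP and 5-HT measured by ion-pair reversed-phase HPLC with electrochemical detection.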

[3] = tested on: Rattus norvegicus; experiment: In vivo accumulation of 5-HT in striatum of rat brain at a dose of 63 umol/kg.; assay type: functional; summary of the method: as §2
[4] = tested on: Rattus norvegicus; experiment: In vivo accumulation of DA in striatum of rat brain at a dose of 63 umol/kg.; assay type: functional; summary of the method: as §2
[5] = tested on: Rattus norvegicus; experiment: In vivo accumulation of DOPA in brain stem of rat brain at a dose of 63 umol/kg.; assay type: functional; summary of the method: as §2
[6] = tested on: Rattus norvegicus; experiment: In vivo accumulation of 5-HTP in brain stem of rat brain at a dose of 63 umol/kg.; assay type: functional; summary of the method: as §2
[7] = tested on: Rattus norvegicus; experiment: In vivo accumulation of 5-HTP in limbic of rat brain at a dose of 63 umol/kg.; assay type: functional; summary of the method: as §2
[8] = tested on: Rattus norvegicus; experiment: In vivo accumulation of DOPA in striatum of rat brain at a dose of 63 umol/kg.; assay type: functional; summary of the method: as §1
[9] = tested on: Rattus norvegicus; experiment: In vivo accumulation of 5-HTP in striatum of rat brain at a dose of 63 umol/kg.; assay type: functional; summary of the method: as §2
[10] = tested on: Rattus norvegicus; experiment: In vivo accumulation of DOPA in hemisphere of rat brain at a dose of 63 umol/kg.; assay type: functional; summary of the method: as §1
[11] = tested on: Rattus norvegicus; experiment: In vivo accumulation of 5-HT in limbic of rat brain at a dose of 63 umol/kg.; assay type: functional; summary of the method: as §2
[12] = target: T2, 5-hydroxytryptamine receptor 1A (Rattus norvegicus, UniProt P19327); experiment: Binding affinity at 5-hydroxytryptamine 1A receptor by the displacement of [3H]8-OH-DPAT in rat brain.; assay type: tissue-based
T2 sequence (P19327 whole entry): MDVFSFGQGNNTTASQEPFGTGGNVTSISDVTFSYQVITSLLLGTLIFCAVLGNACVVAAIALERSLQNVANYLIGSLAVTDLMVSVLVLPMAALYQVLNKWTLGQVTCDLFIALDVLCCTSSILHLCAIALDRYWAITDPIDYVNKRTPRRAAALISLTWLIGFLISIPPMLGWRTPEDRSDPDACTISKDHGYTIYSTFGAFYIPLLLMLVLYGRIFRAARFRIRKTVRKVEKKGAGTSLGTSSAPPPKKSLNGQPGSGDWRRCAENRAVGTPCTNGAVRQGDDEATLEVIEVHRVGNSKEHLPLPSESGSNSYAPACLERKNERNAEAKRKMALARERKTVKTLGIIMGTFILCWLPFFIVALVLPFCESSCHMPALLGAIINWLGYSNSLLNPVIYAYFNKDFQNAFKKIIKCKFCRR
Summary of the method: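 Rat brain membranes washed in 50 mM Tris-HCl pH 7.4, with a 37 °C 10 min incubation to remove endogenous 5-HT, used at 10 mg wet tissue/mL. Incubated 15 min at 37 °C with 1 nM [3H]-8-OH-DPAT, 3 mM CaCl2 and pargyline. Filtered and counted; 10 µM 5-HT defined nonspecific binding. IC50 from four-parameter logistic fit, converted to Ki by Cheng-Prusoff; mean ± SEM of N experiments.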

[13] = target: Serotonin (5-HT) receptor (Rattus norvegicus) (UniProt P35563+P35365+P32305+P31388+Q9JJ16+P28564+P30994+Q62758+P08909+P14842+P30940+P35364+P19327+P28565); experiment: Dose corresponding to half-maximal decrease of 5-HTP formation in the limbic and striatal parts of rat brain; assay type: functional, tissue-based
[14] = target: T1, Dopamine receptor (Rattus norvegicus); experiment: In vivo accumulation of DOPA in hemisphere of rat brain at a dose of 53 umol/kg.; assay type: functional, organism-based; summary of the method: as §1
[15] = tested on: Rattus norvegicus; experiment: In vivo accumulation of 5-HTP in brain stem of rat brain at a dose of 53 umol/kg.; assay type: functional; summary of the method: as §2
[16] = tested on: Rattus norvegicus; experiment: In vivo accumulation of 5-HT in limbic of rat brain at a dose of 53 umol/kg.; assay type: functional; summary of the method: as §2
[17] = tested on: Rattus norvegicus; experiment: In vivo accumulation of 5-HT in striatum of rat brain at a dose of 53 umol/kg.; assay type: functional; summary of the method: as §2
[18] = tested on: Rattus norvegicus; experiment: In vivo accumulation of DA in striatum of rat brain at a dose of 53 umol/kg.; assay type: functional; summary of the method: as §2
[19] = tested on: Rattus norvegicus; experiment: In vivo accumulation of DOPA in striatum of rat brain at a dose of 53 umol/kg.; assay type: functional; summary of the method: as §1
[20] = tested on: Rattus norvegicus; experiment: In vivo accumulation of 5-HTP in hemisphere of rat brain at a dose of 53 umol/kg.; assay type: functional; summary of the method: as §2
[21] = tested on: Rattus norvegicus; experiment: In vivo accumulation of 5-HTP in limbic of rat brain at a dose of 53 umol/kg.; assay type: functional; summary of the method: as §2
[22] = tested on: Rattus norvegicus; experiment: In vivo accumulation of DOPA in brain stem of rat brain at a dose of 53 umol/kg.; assay type: functional; summary of the method: as §2
[23] = tested on: Rattus norvegicus; experiment: In vivo accumulation of 5-HTP in striatum of rat brain at a dose of 53 umol/kg.; assay type: functional; summary of the method: as §2

For `Oc1cccc2c1C[C@H]1NCCC[C@@H]1C2`, the Control [1] was 84.4% and 89.8%, the Control [2] was 81.9% and the Control [3] was 100.5%. For the same molecule, the Control [4] was 92.4%, the Control [5] was 91.4% and the Control [6] was 101.7%. It also gave a Control [7] of 82.3%, a Control [8] of 84.2% and a Control [9] of 96.5%. For the same molecule, the Control [10] was 79% and the Control [11] was 89.4%.
`CCCN(CCC)[C@H]1Cc2c(O)cccc2C[C@@H]1C` (racemic) gave a Ki [12] of 0.104 µM.
`CCCN1CCC[C@@H]2c3c(O)cccc3CC[C@H]21` [listing 1 of 2 here] gave a Ki [12] of 0.0323 µM.
`CCCN1CCC[C@H]2c3c(O)cccc3CC[C@@H]21` [listing 1 of 2 here] was tested, and the Ki [12] was 0.00387 µM.
Molecule `CCCN1CCC[C@@H]2Cc3cccc(O)c3C[C@H]21` [listing 1 of 3 here] has a Ki [12] of 2.81 µM.
Molecule `CCCN(CCC)C1Cc2c(O)cccc2CC1(C)C` (racemic) has an ED50 [13] of over 0.05 mg/kg and a Ki [12] of over 10 µM.
In the case of `CCCN(CCC)[C@@H]1Cc2c(O)cccc2C[C@@H]1C`, the ED50 [13] is reported as 0.02 mg/kg and the Ki [12] is reported as 0.394 µM.
`CCCN1CCC[C@@H]2Cc3cccc(O)c3C[C@H]21` [listing 2 of 3 here] showed a Control [14] of 97.5% and an ED50 [13] of over 0.05 mg/kg.
`CCCN(CCC)[C@@H]1CCc2cccc(O)c2[C@@H]1C` gave a Ki [12] of 0.00208 µM.
With `CCCN1CCC[C@H]2Cc3cccc(O)c3C[C@@H]21` the Control [15] was 112.4%, the Control [16] was 95.1% and the Control [17] was 116.9%. The Control [18] was 95.4%, the Control [19] was 91.4% and the Control [20] was 113%. It also gave a Control [21] of 102.3%, a Control [22] of 117.7% and a Control [23] of 124.8%.
Molecule `CCCN1CCC[C@H]2c3c(O)cccc3CC[C@@H]21` [listing 2 of 2 here] has a Control [14] of 140% and an ED50 [13] of 0.0005 mg/kg.
Molecule `CCCN(CCC)[C@H]1Cc2c(O)cccc2C[C@H]1C` has a Ki [12] of 2.02 µM.
Work on `CCCN(CCC)[C@@H]1C[C@@H]1c1cccc(O)c1` yielded an ED50 [13] of over 0.05 mg/kg.
For `CCCN1CCC[C@@H]2Cc3cccc(O)c3C[C@@H]21`, the Control [14] was 63% and the ED50 [13] was over 0.05 mg/kg.
For `CCCN(CCC)[C@H]1Cc2c(O)cccc2C[C@H]1C` (racemic), the Ki [12] was 0.656 µM.
Work on `CCCN1CCC[C@@H]2Cc3cccc(O)c3C[C@H]21` [listing 3 of 3 here] yielded a Control [15] of 91.9%, a Control [16] of 114.3% and a Control [17] of 132%. It also gave a Control [18] of 114.5%, a Control [19] of 66.1% and a Control [20] of 92.2%. It also gave a Control [21] of 88%, a Control [22] of 125.1% and a Control [23] of 85%.
In the case of `CCCN(CCC)[C@@H]1C[C@@H]1c1ccccc1O`, the ED50 [13] is reported as 0.04 mg/kg.
`CCCN1CCC[C@@H]2c3c(O)cccc3CC[C@H]21` [listing 2 of 2 here] gave a Control [14] of 117% and an ED50 [13] of 0.0005 mg/kg.
